Experimental findings from publication PMC3963460 (Synthesis, 2013) are described below.

For the assay, the target named is PKC rat-brain isozyme mixture. Briefly: Protein kinase C isozyme mixture competitive binding assay with. To be noted: read-out: Kd of (^3H)PDBu; measured under these assay conditions. The method in brief:
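Rat-brain PKC isozyme mixture in Tris-HCl pH 7.4 buffer with KCl, CaCl2 and BSA, plus phosphatidylserine vesicles; (3H)PDBu added in DMSO. Triplicate vials incubated at 37 °C for 90 min, then 15 min on ice. Nonspecific binding from an unlabelled analogue at 5 μM assay concentration. Filtered through poly(ethyleneamine)-soaked filters, washed with ice-cold 20 mM Tris pH 7.4, scintillation-counted.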

As for `CCCC(=O)OC1C(C)C2(O)C(C=C(CO)CC3(O)C(=O)C(C)=CC32)C2C(C)(C)C12OC(=O)CCC` (stereo not shown) [(^3H)PDBu, (^3H)phorbol dibutyrate], the Kd is 1.55 nM.

As usually defined, the Kd is the constant that tells how readily two partners part at equilibrium.
